Test results from ChEMBL document CHEMBL4834426, “Antimalarial Benzimidazole Derivatives Incorporating Phenolic Mannich Base Side Chains Inhibit Microtubule and Hemozoin Formation: Structure-Activity Relationship and In Vivo Oral Efficacy Studies” (J Med Chem, 2021).
≈ marks a conversion by molar mass, not a printed value. Calls of active or inactive are those of the source. The calls are words filed in the database; no cut-off is given here.

Assays:
[1] = Inhibition of tubulin polymerization in asexual blood stage Plasmodium falciparum NF54
[2] = Cmax in Balb/c mouse at 10 mg/kg, po measured up to 24 hrs by LC-MS/MS analysis; type: ADME, organism-based; parameters: route oral, dose 10 mg/kg, time <=24; settings: in vivo
Summary of the method: (§1)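 Male Balb/c mice, not fasted, food and water ad libitum; single oral dose. Tail-vein blood into heparinized tubes at 0.5, 1, 3, 5, 7, 9 and 24 h, stored at −80 °C. Whole blood protein-precipitated with acetonitrile containing internal standard, analyzed by LC−MS/MS (LOQ 2 ng/mL). Parameters by noncompartmental analysis with curve stripping. Mean of three mice per point.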

[3] = Tmax in Balb/c mouse at 10 mg/kg, po measured up to 24 hrs by LC-MS/MS analysis; type: ADME, organism-based; settings: in vivo; summary of the method: as §1
Plasmodium falciparum [4] = test: Antimalarial activity against asexual blood stage drug-sensitive Plasmodium falciparum NF54 infected in erythrocytes assessed as reduction in parasitemia incubated up to 72 hrs by [3H]hypoxanthine incorporation assay; type: functional, organism-based
Summary of the method: (§2)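 [³H]-Hypoxanthine incorporation assay (modified) on asexual blood-stage P. falciparum in vitro. IC₅₀ values are means of ≥2 independent experiments.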

Plasmodium falciparum [5] = test: Antimalarial activity against asexual blood stage multi drug-resistant Plasmodium falciparum K1 infected in erythrocytes assessed as reduction in parasitemia incubated up to 72 hrs by [3H]hypoxanthine incorporation assay; type: functional, organism-based; summary of the method: as §2
[6] = Resistance index, ratio of IC50 for antimalarial activity against asexual blood stage multi drug-resistant Plasmodium falciparum K1 to IC50 for antimalarial activity against asexual blood stage drug-sensitive Plasmodium falciparum NF54; type: functional
Summary of the method: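 Resistance index is IC₅₀(K1)/IC₅₀(NF54). Both IC₅₀s came from the [³H]-hypoxanthine incorporation assay, as means of ≥2 independent experiments.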

Plasmodium falciparum [7] = test: Antiplasmodial activity against […] Plasmodium falciparum NF54 early gametocytes transfected with GFP-Luc […] at 5 uM incubated for 48 hrs by microscopy based luciferase reporter gene assay relative to control; type: functional
Summary of the method: (§3)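 NF54-Pfs16-GFP-Luc gametocytes, assays set up day 5 (early, stage II/III) or day 10 (late, stage IV/V). Culture at 2−3% gametocytemia, 1.5% hematocrit, 48 h drug exposure at 37 °C under 90% N₂/5% O₂/5% CO₂. Lysates mixed with luciferin; bioluminescence read with 10 s integration. Dual-point: one biological repeat in technical triplicate. Methylene blue (5 μM) reference.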

Plasmodium falciparum [8] = test: Antiplasmodial activity against […] Plasmodium falciparum NF54 early gametocytes transfected with GFP-Luc […] at 1 uM incubated for 48 hrs by microscopy based luciferase reporter gene assay relative to control; type: functional; summary of the method: as §3
Plasmodium falciparum [9] = test: Antiplasmodial activity against […] Plasmodium falciparum NF54 late gametocytes transfected with GFP-Luc […] at 5 uM incubated for 48 hrs by microscopy based luciferase reporter gene assay relative to control; type: functional; summary of the method: as §3
Plasmodium falciparum [10] = test: Antiplasmodial activity against […] Plasmodium falciparum NF54 late gametocytes transfected with GFP-Luc […] at 1 uM incubated for 48 hrs by microscopy based luciferase reporter gene assay relative to control; type: functional; summary of the method: as §3
CHO = test: Cytotoxicity against CHO cells assessed as inhibition of cell viability by MTT assay; type: cell-based; settings: Cricetulus griseus
[11] = Selectivity index, ratio of IC50 for Cytotoxicity against CHO cells assessed as inhibition of cell viability by MTT assay to IC50 for antimalarial activity against asexual blood stage Plasmodium falciparum NF54 assessed as reduction in parasitemia incubated up to 72 hrs by [3H]hypoxanthine incorporation assay; type: toxicity, cell-based; settings: hamster, read-out: Selectivity Index
Summary of the method: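 Selectivity index is IC₅₀(CHO)/IC₅₀(NF54). […] IC₅₀ came from nonlinear dose-response fitting. Parasite IC₅₀ came from the [³H]-hypoxanthine assay.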

[12] = Metabolic stability in mouse liver microsomes assessed as compound remaining at 1 uM incubated for 30 mins by LC-MS/MS analysis; type: ADME, Microsome; settings: read-out: Stabilty
Summary of the method: (§4)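 Single-point design: 1 μM compound with 0.4 mg/mL liver microsomes in 0.1 M phosphate buffer pH 7.4 for 30 min. Quenched with ice-cold acetonitrile containing carbamazepine internal standard, centrifuged, analyzed by LC−MS/MS. Percent remaining from internal-standard-corrected peak areas at 30 min versus 0 min. Propranolol, midazolam and MMV390048 as controls.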

[13] = Metabolic stability in rat liver microsomes assessed as compound remaining at 1 uM incubated for 30 mins by LC-MS/MS analysis; type: ADME, Microsome; settings: read-out: Stabilty; summary of the method: as §4
[14] = Metabolic stability in human liver microsomes assessed as compound remaining at 1 uM incubated for 30 mins by LC-MS/MS analysis; type: ADME, Microsome; settings: read-out: Stabilty; summary of the method: as §4
[15] = Kinetic solubility of the compound in pH 6.5 incubated for 24 hrs by HPLC-DAD analysis; type: physicochemical; settings: buffer, read-out: Kinetic_solubility
Summary of the method: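 Miniaturized shake-flask method. 10 mM DMSO stock dried down, phosphate buffer pH 6.5 added, shaken 24 h at 25 °C. Centrifuged 3500g for 15 min; supernatant analyzed by HPLC-DAD against 10−220 μM DMSO calibration curve. Reserpine, hydrocortisone and MMV390048 as controls.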

Plasmodium berghei = test: Antimalarial activity against GFP-transfected Plasmodium berghei ANKA infected in NMRI mouse model assessed as reduction in parasitemia at 50 mg/kg, po dosed 4 times relative to control; type: functional; parameters: scale not given: the % may be the effect or the level left
Summary of the method: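 Mice (n = 3) infected with GFP-transfected P. berghei ANKA. Compound in 70% Tween-80/30% ethanol, diluted 10-fold in water, given orally at 4, 24, 48 and 72 h post-infection. Blood taken day 4 (96 h); parasitemia by flow cytometry, detection limit 0.1%. Activity = difference in mean % parasitemia between control and treated, as % of control.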

[16] = Clearance in Balb/c mouse at 3 mg/kg, iv measured up to 24 hrs by LC-MS/MS analysis; type: ADME, organism-based; settings: in vivo
Summary of the method: (§5)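 Intravenous dosing in male Balb/c mice, fed ad libitum. Tail-vein blood sampled into heparinized tubes at 0.17, 0.5, 1, 3, 5, 7, 9 and 24 h, frozen at −80 °C. Blood extracted by acetonitrile protein precipitation with internal standard; LC−MS/MS quantitation, LOQ 2 ng/mL. Noncompartmental analysis based on curve stripping.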

[17] = Volume of distribution in Balb/c mouse at 3 mg/kg, iv measured up to 24 hrs by LC-MS/MS analysis; type: ADME, organism-based; settings: in vivo; summary of the method: as §5
[18] = Volume of distribution at steady state in Balb/c mouse at 3 mg/kg, iv measured up to 24 hrs by LC-MS/MS analysis; type: ADME, organism-based; settings: in vivo, read-out: Vdss; summary of the method: as §5
[19] = AUC (0 to t) in Balb/c mouse at 3 mg/kg, iv measured up to 24 hrs by LC-MS/MS analysis; type: ADME, organism-based; parameters: dose 3 mg/kg, time <=24; settings: in vivo; summary of the method: as §5
[20] = AUC (0 to t) in Balb/c mouse at 10 mg/kg, po measured up to 24 hrs by LC-MS/MS analysis; type: ADME, organism-based; parameters: dose 10 mg/kg, time <=24; settings: in vivo; summary of the method: as §1
[21] = Oral bioavailability in Balb/c mouse at 10 mg/kg measured up to 24 hrs by LC-MS/MS analysis; type: ADME, organism-based; settings: in vivo; summary of the method: as §1
Hemozoin [22] = test: Inhibition of Beta-hematin in early ring stage Plasmodium falciparum parasitized red blood cells assessed as hemozoin formation formation after 32 hrs by Giemsa staining based haemocytometric counting method
Hemozoin [23] = test: Inhibition of beta-hematin formation […] incubated for 5 hrs by NP40 detergent-mediated assay
Summary of the method: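 Cell-free β-hematin formation assay in NP-40 (305.5 μM) lipid-mimic medium. Compounds from 20 mM stock serially diluted across wells, in duplicate. Hematin suspended in 1 M acetate buffer pH 4.8; plates incubated ~5 h at 37 °C. Then pyridine solution (with HEPES pH 7.4) and acetone added; absorbance at 405 nm. IC₅₀ by curve fit.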

Plasmodium falciparum [24] = test: Antiplasmodial activity against […] Plasmodium falciparum NF54 early gametocytes transfected with GFP-Luc […] incubated for 48 hrs by microscopy based luciferase reporter gene assay relative to control; type: functional, organism-based; settings: NF54, 48 h
Summary of the method: (§6)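 Transgenic NF54-Pfs16-GFP-Luc gametocytes, read by luciferase reporter. Early assays were set up on day 5 (50% stage II/50% stage III) and late assays on day 10 (40% stage IV/60% stage V). Luciferin was added to lysates at room temperature and bioluminescence read. Methylene blue (5 μM) was the reference. Single-point screens at 1 and 5 μM used n=1 in technical triplicate. IC₅₀ came from a normalized nonlinear fit, n≥3 in triplicate.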

Plasmodium falciparum [25] = test: Antiplasmodial activity against […] Plasmodium falciparum NF54 late gametocytes transfected with GFP-Luc […] incubated for 48 hrs by microscopy based luciferase reporter gene assay relative to control; type: functional, organism-based; settings: NF54, 48 h; summary of the method: as §6

CCCSc1ccc2[nH]c(NC(=O)OC)nc2c1 [ALBENDAZOLE] showed an IC50 [1] of 30 µM.
In the case of COC(=O)Nc1nc2cc(C(=O)c3ccccc3)ccc2[nH]1 [MEBENDAZOLE], the IC50 [1] is reported as 200 µM.
CCNCc1cc(Cl)cc(Nc2nc3cc(F)c(F)cc3[nH]2)c1O showed a Cmax [2] of 26 nM, a Tmax [3] of 42 min and an IC50 (Plasmodium falciparum [4]) of 0.25 µM. The IC50 (Plasmodium falciparum [5]) was 0.78 µM, the Ratio IC50 [6] was 3.12 and the inhibition at 5 µM (Plasmodium falciparum [7]) was 35%. It also gave an inhibition at 1 µM (Plasmodium falciparum [8]) of 0%, an inhibition at 5 µM (Plasmodium falciparum [9]) of 0% and an inhibition at 1 µM (Plasmodium falciparum [10]) of 0%. The IC50 (CHO) was > 50 µM, the selectivity ratio at 72 h [11] was > 200 and the remaining at 0.5 h, 1 µM [12] was 98%. The remaining at 0.5 h, 1 µM [13] was > 99%, the remaining at 0.5 h, 1 µM [14] was > 99% and the solubility kinetic at 24 h [15] was 12 µM (≈ 4.23 µg/mL). For the same molecule, the Activity (Plasmodium berghei) was <40%, the clearance [16] was 151 mL/min/kg and the Vd [17] was 96 L/kg. It also gave a Vd [18] of 58 L/kg, an AUCt [19] of 65 µmol·min/L and an AUCt [20] of 11 µmol·min/L. The bioavailability [21] was 5%, the Activity (Hemozoin [22]) was “Active” and the IC50 (Hemozoin [23]) was 7.15 µM.
Work on CCNCc1cc(Cl)cc(Nc2nc3ccccc3n2Cc2ccc(C(F)(F)F)cc2)c1O yielded an IC50 (Plasmodium falciparum [4]) of 0.28 µM, an IC50 (Plasmodium falciparum [5]) of 0.11 µM and a Ratio IC50 [6] of 0.39. The inhibition at 5 µM (Plasmodium falciparum [7]) was 91%, the inhibition at 1 µM (Plasmodium falciparum [8]) was 66% and the IC50 (Plasmodium falciparum [24]) was 0.43 µM. It also gave an inhibition at 5 µM (Plasmodium falciparum [9]) of 8%, an inhibition at 1 µM (Plasmodium falciparum [10]) of 0% and an IC50 (CHO) of 33.8 µM. It also gave a selectivity ratio at 72 h [11] of 121, a remaining at 0.5 h, 1 µM [12] of 73% and a remaining at 0.5 h, 1 µM [13] of 66%. For the same molecule, the remaining at 0.5 h, 1 µM [14] was 94%, the solubility kinetic at 24 h [15] was 12 µM (≈ 5.7 µg/mL) and the Activity (Plasmodium berghei) was <40%. For the same molecule, the Activity (Hemozoin [22]) was “inactive”, the IC50 (Hemozoin [23]) was 33.3 µM and the IC50 (Plasmodium falciparum [25]) was > 5 µM.
